Reference: ChEMBL document CHEMBL3124940, “Design, synthesis and biological evaluation of D-ring opened galantamine analogs as multifunctional anti-Alzheimer agents” (Eur J Med Chem, 2014)

How the values were obtained:
Rattus norvegicus [1] = test: Toxicity in Wistar rat assessed as GSSG level in kidney at 6 umol/100 g body weight, ip by fluorometric analysis relative to control; format: organism-based; settings: in vivo
In short: (§1)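 Rats dosed i.p.; tissues taken after 24 h. For GSH/GSSG, tissue homogenized in 11 volumes of 0.2 M sodium phosphate (5 mM EDTA, pH 8.0) plus 4 volumes of 25% metaphosphoric acid and centrifuged 12 000 × g, 4 °C, 30 min; supernatant read photometrically (GSH) or fluorometrically (GSSG). Lipid peroxidation products measured as TBARS in 19-volume ice-cold saline homogenates, fluorometrically.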

Rattus norvegicus [2] = test: Toxicity in Wistar rat assessed as GSH level in kidney at 1 umol/100 g body weight, ip by fluorometric analysis relative to control; format: organism-based; settings: in vivo
Rattus norvegicus [3] = test: Toxicity in Wistar rat assessed as kidney weight at 6 umol/100 g body weight, ip relative to control; format: organism-based; settings: in vivo
Rattus norvegicus [4] = test: Toxicity in Wistar rat assessed as kidney weight at 1 umol/100 g body weight, ip relative to control; format: organism-based; settings: in vivo
Rattus norvegicus [5] = test: Toxicity in Wistar rat assessed as lipidperoxidation product level in brain at 6 umol/100 g body weight, ip by fluorometric analysis relative to control; format: organism-based; settings: in vivo; in short: as §1
Rattus norvegicus [6] = test: Toxicity in Wistar rat assessed as lipidperoxidation product level in brain at 1 umol/100 g body weight, ip by fluorometric analysis relative to control; format: organism-based; settings: in vivo; in short: as §1
Rattus norvegicus [7] = test: Toxicity in Wistar rat assessed as total glutathione level in brain at 6 umol/100 g body weight, ip by fluorometric analysis relative to control; format: organism-based; settings: in vivo; in short: as §1
Rattus norvegicus [8] = test: Toxicity in Wistar rat assessed as total glutathione level in brain at 1 umol/100 g body weight, ip by fluorometric analysis relative to control; format: organism-based; settings: in vivo; in short: as §1
Rattus norvegicus [9] = test: Toxicity in Wistar rat assessed as GSSG level in brain at 1 umol/100 g body weight, ip by fluorometric analysis relative to control; format: organism-based; settings: in vivo; in short: as §1
Rattus norvegicus [10] = test: Toxicity in Wistar rat assessed as GSH level in brain at 6 umol/100 g body weight, ip by fluorometric analysis relative to control; format: organism-based; settings: in vivo
Rattus norvegicus [11] = test: Toxicity in Wistar rat assessed as GSH level in brain at 1 umol/100 g body weight, ip by fluorometric analysis relative to control; format: organism-based; settings: in vivo
Rattus norvegicus [12] = test: Toxicity in Wistar rat assessed as ethylmorphine-N-demethylation activity in liver measured as formaldehyde level at 6 umol/100 g body weight, ip by photometric analysis relative to control; format: organism-based; settings: in vivo
Rattus norvegicus [13] = test: Toxicity in Wistar rat assessed as ethylmorphine-N-demethylation activity in liver measured as formaldehyde level at 1 umol/100 g body weight, ip by photometric analysis relative to control; format: organism-based; settings: in vivo
Rattus norvegicus [14] = test: Toxicity in Wistar rat assessed as protein content in liver at 1 umol/100 g body weight, ip by Biuret method relative to control; format: organism-based; settings: in vivo
In short: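 Rats dosed i.p.; after 24 h, liver homogenized 1:3 w/v in 0.1 M sodium phosphate pH 7.4 and centrifuged at 9000 × g, 4 °C, 20 min. Supernatant protein determined by the Biuret method. Ethoxyresorufin-O-deethylation measured fluorometrically as resorufin formed.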

Rattus norvegicus [15] = test: Toxicity in Wistar rat assessed as lipidperoxidation product level in liver at 6 umol/100 g body weight, ip relative to control; format: organism-based; settings: in vivo
Rattus norvegicus [16] = test: Toxicity in Wistar rat assessed as lipidperoxidation product level in liver at 1 umol/100 g body weight, ip relative to control; format: organism-based; settings: in vivo
Rattus norvegicus [17] = test: Toxicity in Wistar rat assessed as total glutathione level in liver at 6 umol/100 g body weight, ip by fluorometric analysis relative to control; format: organism-based; settings: in vivo
In short: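 Rats were dosed, killed 24 h later, and liver and other tissues were taken. Samples were homogenized in 11 vol 0.2 M sodium phosphate (5 mM EDTA, pH 8.0) plus 4 vol 25% metaphosphoric acid, then spun at 12 000 × g, 4 °C, 30 min. GSH was read photometrically and GSSG fluorometrically in the supernatant, alongside total glutathione.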

Rattus norvegicus [18] = test: Toxicity in Wistar rat assessed as GSSG level in liver at 6 umol/100 g body weight, ip by fluorometric analysis relative to control; format: organism-based; settings: in vivo; in short: as §1
Rattus norvegicus [19] = test: Toxicity in Wistar rat assessed as GSSG level in liver at 1 umol/100 g body weight, ip by fluorometric analysis relative to control; format: organism-based; settings: in vivo; in short: as §1
Rattus norvegicus [20] = test: Toxicity in Wistar rat assessed as GSH level in liver at 1 umol/100 g body weight, ip by fluorometric analysis relative to control; format: organism-based; settings: in vivo
Rattus norvegicus [21] = test: Toxicity in Wistar rat assessed as liver weight at 6 umol/100 g body weight, ip relative to control; format: organism-based; settings: in vivo
Rattus norvegicus [22] = test: Toxicity in Wistar rat assessed as body weight at 6 umol/100 g body weight, ip relative to control; format: organism-based; settings: in vivo
[23] = Induction of nitric oxide release in PBS at 100 uM at pH 7.4 after 24 hrs by Griess method relative to control; format: physicochemical; settings: buffer, pH 7.4, 24 h
In short: (§2)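 Test compound at 100 µM in phosphate buffer pH 7.4, alone or with 90 µL rat serum added, incubated 37 °C for 24 h. Griess reagent added, then 30 min at 37 °C with gentle shaking; absorbance read at 540 nm and blank-corrected. Nitrite quantified against an NaNO2 calibration curve and expressed as % of a theoretical 1 mol NO per mol nitrate; n = 3.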

[24] = Induction of nitric oxide release in PBS at 100 uM at pH 7.4 after 24 hrs by Griess method in presence of rat serum; format: physicochemical; settings: pH 7.4, 24 h; in short: as §2
[25] = target: Amyloid-beta precursor protein (Homo sapiens) (UniProt P05067); test: Inhibition of amyloid beta (1 to 42) aggregation (unknown origin) at 50 uM after 1 hr by thioflavin T fluorescence assay relative to control
Sequence of Amyloid-beta precursor protein (Homo sapiens) (P05067 whole entry): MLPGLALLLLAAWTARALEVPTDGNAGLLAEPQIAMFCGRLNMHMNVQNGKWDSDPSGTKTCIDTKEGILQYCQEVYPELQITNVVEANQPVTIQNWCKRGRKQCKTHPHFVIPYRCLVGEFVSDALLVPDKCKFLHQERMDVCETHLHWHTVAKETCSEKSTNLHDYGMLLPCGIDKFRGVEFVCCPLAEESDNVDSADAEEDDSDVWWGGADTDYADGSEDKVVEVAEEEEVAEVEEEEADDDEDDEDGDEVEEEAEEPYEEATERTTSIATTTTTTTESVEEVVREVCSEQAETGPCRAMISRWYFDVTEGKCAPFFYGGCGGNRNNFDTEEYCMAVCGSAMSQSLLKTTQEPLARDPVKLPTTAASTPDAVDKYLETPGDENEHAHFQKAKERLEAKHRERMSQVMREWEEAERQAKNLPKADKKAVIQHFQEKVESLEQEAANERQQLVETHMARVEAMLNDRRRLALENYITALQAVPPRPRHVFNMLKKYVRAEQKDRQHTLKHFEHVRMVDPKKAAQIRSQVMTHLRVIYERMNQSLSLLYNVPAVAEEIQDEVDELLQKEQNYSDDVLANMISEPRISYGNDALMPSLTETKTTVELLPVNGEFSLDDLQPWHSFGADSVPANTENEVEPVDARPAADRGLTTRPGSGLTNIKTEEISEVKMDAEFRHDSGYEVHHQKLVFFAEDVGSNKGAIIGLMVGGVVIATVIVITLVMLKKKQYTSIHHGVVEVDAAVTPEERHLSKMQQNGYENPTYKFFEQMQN
In short: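 Aβ42 stock (200 µM in DMSO) centrifuged 12,000 rpm for 10 min; supernatant used. Compound (2 µL of 0.2–4.0 mM DMSO stock) and 2 µL Aβ42 stock added to 76 µL PBS pH 7.4, incubated 1 h at room temperature. 80 µL of 5 µM ThT in 50 mM glycine-NaOH pH 8.5 then added; fluorescence read at excitation 430 nm, emission 488 nm.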

Rattus norvegicus [26] = test: Antialzheimer activity in Wistar rat scopolamine-induced cognition impairment model assessed as total exploration time at 1 umol/100 g body weight, ip treated for 5 mins prior to scopolamine-challenge by eight-arm radial maze test relative to control; format: functional
In short: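 Female 60-day-old Wistar rats (Han:Wist) trained in an eight-arm radial maze to error-free trials under 60 s on three consecutive days; each animal served as its own control. Test agent given i.p. in saline 5 min before scopolamine (0.05 mg/100 g b. wt., i.p. in saline). Errors plus baits not found after 10 min, and total searching time, recorded before and 20, 60, 120 min after scopolamine; n = 14, mean ± SEM.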

Rattus norvegicus [27] = test: Toxicity in Wistar rat scopolamine-induced cognition impairment model assessed as change in movement at 1 umol/100 g body weight, ip; format: organism-based; settings: in vivo
In short: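 60-day-old female Wistar rats were trained in an eight-arm radial maze to no errors in under 60 s on 3 consecutive days; each rat served as its own control. Compound in saline was given i.p., then scopolamine (0.05 mg/100 g, saline, i.p.) 5 min later. Errors plus baits not found after 10 min and total searching time were recorded before and 20, 60 and 120 min after scopolamine; n = 14, mean ± SEM.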

Compound: COc1ccc2c(c1)oc1cccc(CN(C(=O)CCO[N+](=O)[O-])C(C)C)c12
- Activity (Rattus norvegicus [1]): 159 µg/g
- Activity (Rattus norvegicus [2]): 1462 µg/g
- Activity (Rattus norvegicus [3]): 0.84 g
- Activity (Rattus norvegicus [4]): 0.93 g
- Activity (Rattus norvegicus [5]): 156 nmol/g
- Activity (Rattus norvegicus [6]): 160 nmol/g
- Activity (Rattus norvegicus [7]): 830 µg/g
- Activity (Rattus norvegicus [8]): 814 µg/g
- Activity (Rattus norvegicus [9]): 84.8 µg/g
- Activity (Rattus norvegicus [10]): 672 µg/g
- Activity (Rattus norvegicus [11]): 645 µg/g
- Activity (Rattus norvegicus [12]): 0.52 nmol/mg/min
- Activity (Rattus norvegicus [13]): 0.48 nmol/mg/min
- Activity (Rattus norvegicus [14]): 66.4 mg/mL
- Activity (Rattus norvegicus [15]): 63.9 nmol/g
- Activity (Rattus norvegicus [16]): 57.7 nmol/g
- Activity (Rattus norvegicus [17]): 3320 µg/g
- Activity (Rattus norvegicus [18]): 418 µg/g
- Activity (Rattus norvegicus [19]): 411 µg/g
- Activity (Rattus norvegicus [20]): 2542 µg/g
- Activity (Rattus norvegicus [21]): 8 g
- Activity (Rattus norvegicus [22]): 259 g
- Activity [23]: 4.8%
- Activity [24]: Active
- inhibition [25]: 19%
- Time (Rattus norvegicus [26]): 175 s
- Activity (Rattus norvegicus [27]): Non-toxic
